MIC and Drug uptake data for seven molecules are collected here from ChEMBL document CHEMBL1649115, “Enhanced susceptibility to antifungal oligopeptides in yeast strains overexpressing ABC multidrug efflux pumps” (Antimicrob Agents Chemother, 2008).

The subject of series [1] is Candida albicans. The series can be described thus: Antifungal activity against fluconazole sensitive Candida albicans isolate B3 in RPMI-1640 buffered medium after 24 hrs by microdilution method. Format: functional. The essentials:
(§1)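 C. albicans cells were grown in 2% glucose, 1% yeast extract, 1% Bacto peptone medium before testing. […] CARE-2 fingerprinting confirmed that each pair is a single strain.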
(In general: Broth dilution looks for growth in wells or tubes with falling amounts of substance.)

Series [2] deals with Saccharomyces cerevisiae. Kind of series: Antifungal activity against wild type Saccharomyces cerevisiae ATCC 9763 in YNPG-proline medium after 24 hrs by microdilution method. Format: functional. Conditions: ATCC 9763, 24 h.
The test system of series [3] is Candida albicans. The series can be described thus: Antifungal activity against fluconazole sensitive Candida albicans isolate Gu4 in RPMI-1640 buffered medium after 24 hrs by microdilution method. Format: functional. The essentials:
as §1

Series [4] concerns Candida albicans. Kind of series: Antifungal activity against fluconazole resistant Candida albicans isolate B4 overexpressing MDR1 in RPMI-1640 buffered medium after 24 hrs by microdilution method. In kind it is functional. The essentials:
as §1

For series [5], the system named is Saccharomyces cerevisiae. The series can be described thus: Antifungal activity against Saccharomyces cerevisiae AD12345678 in YNPG-proline medium after 24 hrs by microdilution method. In kind it is functional. The settings on record: AD12345678, 24 h.
Series [6] has as its system Saccharomyces cerevisiae. Kind of series: Antifungal activity against Saccharomyces cerevisiae ADMDR1 expressing Candida albicans MDR1 efflux pump in YNPG-proline medium after 24 hrs by microdilution method. Format: functional. The settings on record: ADMDR1, 24 h.
For series [7], the system named is Saccharomyces cerevisiae. The series can be described thus: Antifungal activity against Saccharomyces cerevisiae ADCDR1 expressing Candida albicans CDR1 efflux pump in YNPG-proline medium after 24 hrs by microdilution method. Conditions: ADCDR1, 24 h. Format: functional.
For series [8], the system named is Candida albicans. Kind of series: Antifungal activity against fluconazole resistant Candida albicans isolate Gu5 overexpressing CDR1 and CDR2 in RPMI-1640 buffered medium after 24 hrs by microdilution method. Format: functional. The settings on record: isolate Gu5, 24 h. In short, it runs like this: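 C. albicans cells were grown in 2% glucose, 1% yeast extract, 1% Bacto peptone medium before testing. CARE-2 fingerprinting confirmed that each pair is a single strain.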

In series [9] the test system is Saccharomyces cerevisiae. The series can be described thus: Antifungal activity against Saccharomyces cerevisiae ADCDR2 expressing Candida albicans CDR2 efflux pump in YNPG-proline medium after 24 hrs by microdilution method. Format: functional. The settings on record: ADCDR2, 24 h.
Series [10] relates to Candida albicans. Kind of series: Antifungal activity against wild type Candida albicans 10261 in RPMI-1640 buffered medium after 24 hrs by microdilution method. In kind it is functional. The essentials: as §1
The subject of series [11] is Saccharomyces cerevisiae. The series can be described thus: Drug uptake in Saccharomyces cerevisiae ADMDR1 expressing Candida albicans MDR1 efflux pump at 200 uM pretreated for 10 mins measured after 60 mins by fluorescamine staining. Format: ADME, organism-based. Conditions: in vivo, 1 h.
In series [12] the test system is Saccharomyces cerevisiae. The series can be described thus: Drug uptake in Saccharomyces cerevisiae ADCDR2 expressing Candida albicans CDR2 efflux pump at 200 uM pretreated for 10 mins measured after 60 mins by fluorescamine staining. In kind it is ADME, organism-based. The settings on record: in vivo, 1 h.
For series [13], the system named is Saccharomyces cerevisiae. The series can be described thus: Drug uptake in Saccharomyces cerevisiae AD12345678 at 200 uM pretreated for 10 mins measured after 60 mins by fluorescamine staining. In kind it is ADME, organism-based. Conditions: in vivo, 1 h.
Series [14] has as its system Saccharomyces cerevisiae. The series can be described thus: Drug uptake in Saccharomyces cerevisiae ADCDR1 expressing Candida albicans CDR1 efflux pump at 200 uM pretreated for 10 mins measured after 60 mins by fluorescamine staining. Format: ADME, organism-based. Conditions: in vivo, 1 h.
[15] abbreviates: Candida albicans, isolate B3, 24 h, read-out: MIC.
The mark [16] stands for this setting: Candida albicans, isolate Gu4, 24 h, read-out: MIC.
Setting [17] is: Candida albicans, isolate B4, 24 h, read-out: MIC.
[18] abbreviates: Candida albicans, 10261, 24 h, read-out: MIC.

Values after ≈ are worked out from the molar mass of the structure shown. Residues, ends and D or L forms follow the SMILES beside them. *: point of attachment. Ethyl(2-NH2) = NCC*

`CC(C)C[C@H](NC(=O)[C@@H](N)COCCN)C(=O)NCC(=O)O`: the MIC (commonly the lowest concentration that inhibits growth of the organism) in the series on Candida albicans [1] (setting [15]) was determined as 64 µg/mL (≈ 201 µM); against Saccharomyces cerevisiae [2], 8 µg/mL (≈ 25.1 µM); in the series with Candida albicans [3] (setting [16]) it was 256 µg/mL (≈ 804 µM); in the series with Candida albicans [4] (setting [17]), 32 µg/mL (≈ 101 µM); against Saccharomyces cerevisiae [5] it was 4 µg/mL (≈ 12.6 µM); with Saccharomyces cerevisiae [6], 4 µg/mL (≈ 12.6 µM). In addition, the MIC was 1 µg/mL (≈ 3.14 µM) in the series on Saccharomyces cerevisiae [7], 16 µg/mL (≈ 50.3 µM) in the series on Candida albicans [8], 1 µg/mL (≈ 3.14 µM) with Saccharomyces cerevisiae [9] and 128 µg/mL (≈ 402 µM) with Candida albicans [10] (setting [18]).
In the case of `CCC[C@H](NC(=O)[C@@H](N)CCCCN)C(=O)N[C@@H](CNC(=O)/C=C/C(=O)OC)C(=O)O`, the MIC came to 8 µg/mL (≈ 18 µM) in the series with Candida albicans [1] (setting [15]); 32 µg/mL (≈ 72.2 µM) against Saccharomyces cerevisiae [2]; 4 µg/mL (≈ 9.02 µM) in the series on Candida albicans [3] (setting [16]); 8 µg/mL (≈ 18 µM) in the series on Candida albicans [4] (setting [17]); 32 µg/mL (≈ 72.2 µM) against Saccharomyces cerevisiae [5]; 32 µg/mL (≈ 72.2 µM) against Saccharomyces cerevisiae [6]. Besides, the minimal inhibitory concentration (MIC) with Saccharomyces cerevisiae [7] was 4 µg/mL (≈ 9.02 µM); in the series with Candida albicans [8], 1 µg/mL (≈ 2.25 µM); against Saccharomyces cerevisiae [9] it was 8 µg/mL (≈ 18 µM); with Candida albicans [10] (setting [18]), 8 µg/mL (≈ 18 µM).
As for `C[C@H](N)C(=O)N[C@@H](C)C(=O)N[C@@H](C)C(=O)O`, the Drug uptake worked out at 2.91 nmol/min/mg with Saccharomyces cerevisiae [11], 4.74 nmol/min/mg in the series on Saccharomyces cerevisiae [12], 3.15 nmol/min/mg in the series on Saccharomyces cerevisiae [13] and 5.3 nmol/min/mg in the series with Saccharomyces cerevisiae [14].
`CC(C)C[C@H](NC(=O)[C@H](CC(C)C)NC(=O)[C@@H](N)COCCN)C(=O)NCC(=O)O` (H-S(Ethyl(2-NH2))LLG-OH): the MIC in the series on Saccharomyces cerevisiae [2] is 64 µg/mL (≈ 148 µM); in the series on Saccharomyces cerevisiae [5], 64 µg/mL (≈ 148 µM); in the series with Saccharomyces cerevisiae [6], 64 µg/mL (≈ 148 µM); against Saccharomyces cerevisiae [7], 16 µg/mL (≈ 37.1 µM); against Saccharomyces cerevisiae [9], 32 µg/mL (≈ 74.2 µM).
For `CC(C)C[C@H](NC(=O)[C@H](CC(C)C)NC(=O)[C@H](CC(C)C)NC(=O)[C@@H](N)COCCN)C(=O)NCC(=O)O` (H-S(Ethyl(2-NH2))LLLG-OH), the MIC worked out at 256 µg/mL (≈ 470 µM) with Saccharomyces cerevisiae [2]; 256 µg/mL (≈ 470 µM) in the series with Saccharomyces cerevisiae [5]; 256 µg/mL (≈ 470 µM) in the series on Saccharomyces cerevisiae [6]; 128 µg/mL (≈ 235 µM) against Saccharomyces cerevisiae [7]; 128 µg/mL (≈ 235 µM) with Saccharomyces cerevisiae [9].
For `C[C@H](N)C(=O)O` [ALANINE], the Drug uptake in the series with Saccharomyces cerevisiae [11] amounted to 3.33 nmol/min/mg; in the series with Saccharomyces cerevisiae [12], 4.35 nmol/min/mg; in the series on Saccharomyces cerevisiae [13] it was 3.51 nmol/min/mg; in the series with Saccharomyces cerevisiae [14], 4.16 nmol/min/mg.
As for `OC(Cn1cncn1)(Cn1cncn1)c1ccc(F)cc1F` [FLUCONAZOLE], the MIC is 4 µg/mL (≈ 13.1 µM) against Candida albicans [1]; 4 µg/mL (≈ 13.1 µM) with Candida albicans [1] (setting [15]); 2 µg/mL (≈ 6.53 µM) against Saccharomyces cerevisiae [2]; 8 µg/mL (≈ 26.1 µM) against Candida albicans [3]; 8 µg/mL (≈ 26.1 µM) in the series on Candida albicans [3] (setting [16]); 64 µg/mL (≈ 209 µM) against Candida albicans [4]. The MIC with Candida albicans [4] (setting [17]) stood at 64 µg/mL (≈ 209 µM); with Saccharomyces cerevisiae [5] it was 1 µg/mL (≈ 3.27 µM); in the series on Saccharomyces cerevisiae [6], 32 µg/mL (≈ 104 µM); in the series with Saccharomyces cerevisiae [7] it was 32 µg/mL (≈ 104 µM); in the series on Saccharomyces cerevisiae [9], 16 µg/mL (≈ 52.2 µM); in the series on Candida albicans [10] it was 4 µg/mL (≈ 13.1 µM). In the series on Candida albicans [10] (setting [18]), the MIC came out at 4 µg/mL (≈ 13.1 µM).
